Data as given in ChEMBL document CHEMBL1126662, “Synthesis and use of the n-bromododecane-1,12-diols as conformational probes for general anesthetic target sites” (J Med Chem, 1993).
pEC50, pKi: −log10 of the molar value. Converted amounts (≈) assume the structure as drawn.

Columns and labels:
[1] = Aqueous solubility in 25 mM N-glycyl-glycine and 10 mM MgSO4 (pH 7.8); assay type: physicochemical; settings: 25 mM N-glycyl-glycine and 10 mM MgSO4 buffer, read-out: S
Summary of the method: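 Diol solubility measured at 25 ± 1 °C in pH 7.8 buffer (25 mM N-glycylglycine, 10 mM MgSO4), a modified Curry method; dissolved diol quantified by inhibition of firefly luciferase. Values mean ± SE.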

[2] = Headecane/water partition coefficient expressed as the equilibrium ratio of the molar concentration in n-hexadecane to that in the buffer; assay type: physicochemical
Summary of the method: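 Molar partition between n-hexadecane and pH 7.8 glycylglycine/MgSO4 buffer at 25 ± 1 °C; aqueous diol measured by luciferase method; at least five independent determinations per diol; mean ± SE.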

[3] = Concentration which inhibits luciferase activity by 50% when the luciferon concentration is at its Km; set-up: species or system Lampyridae
Summary of the method: (§1)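 Luciferase purified from Photinus pyralis lanterns by affinity chromatography; light-emission assay at 25 ± 1 °C with 2 mM ATP, competitive versus luciferin. Diols added in ethanol (final 23 mM, also in controls). Triplicate activities at ~5 diol levels each paired with control; Ki by weighted least squares from ~15 estimates; EC50 = 2Ki at luciferin Km.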

[4] = Inhibition constant for firefly luciferase was evaluated; set-up: species or system Lampyridae; summary of the method: as §1
[5] = Concentration which anesthetizes 50% of a population of Rana temporaria tadpoles at 20 degrees Centigrade; assay type: functional, frog
Summary of the method: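 Rana temporaria tadpoles (20–25 mm) at 20 ± 1 °C, six per beaker in 7–10 beakers of tap water with graded diol. Endpoint: no reflex to gentle glass-rod tap on side or snout, tested every 15 min up to 2 h; Waud dose–response analysis. Convulsing tadpoles excluded.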

Structure (SMILES) | solubility [1] [µM] | Khd [2] | pEC50 [3] | pKi [4] | pEC50 [5]
OCCCCCCCCCCC(Br)CO (stereo not given) | 725 (≈ 204 µg/mL) | 13 | 6.06 | 6.36 | 4.47
OCCCCCCCCCCCCO | 95 (≈ 19.2 µg/mL) | 4.7 | 5.81 | 6.11 | 4.41
OCCCCCCCCCC(Br)CCO (stereo not given) | 800 (≈ 225 µg/mL) | 3.1 | 5.76 | 6.06 | 4.25
OCCCCCCC(Br)CCCCCO (stereo not given) | 2260 (≈ 636 µg/mL) | 0.32 | 4.53 | 4.84 | 4.01
OCCCCCCCC(Br)CCCCO (stereo not given) | 2340 (≈ 658 µg/mL) | 0.9 | 5.13 | 5.43 | 4.54
